Data taken from PubChem BioAssay.
Activity calls are given as the source filed them.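 The calls were made as follows, unless noted: active = inhibition at or above 50% at 10 µM; inactive = inhibition below 50%.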

How the values were obtained:
[1] = inhibitors of TNFa-induced NFkB p65 translocation, primary screen, imaging, HUVEC, MLSMR starter and 10KST1 sets (AID 438;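 active = inhibition above 20% together with a positive visual image hit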;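 also: compound added about 3h40 before a 20 min TNFalpha stimulation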;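 as to inhibition: signal is the nuclear over cytoplasmic p65 intensity ratio per well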); settings: HUVEC TNFa-induced p65 nuclear translocation; cell count: measured here: nuclei count (cytotoxicity indicator), at 2.08 µM; inhibition: at 2 µM, stronger effect = higher value, 0% TNFa-plus-vehicle, 100% no-TNFa wells
[2] = inhibitors of mutant huntingtin aggregation, primary screen, imaging, exon1htt(103Q)mCFP cells, high-content imaging (AID 483;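 active = visual image review flags a hit and inhibition of aggregation exceeds 20%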;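 also: compound exposure lasted 3 days before fixation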;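 as to nuclei count: percent of the per-plate median nuclei count of sample wells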); settings: exon1htt(103Q)mCFP cell line, aggregate imaging, at 2 µM; inhibition of aggregation: stronger effect = higher value; nuclei count: measured here: cell count, toxicity
[3] = inhibitors of E-selectin induction by TNFa, primary screen, imaging, HUVEC, immunofluorescence, MLSMR starter and 10KST1 sets (AID 487;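 active = visually confirmed hit in the image check and inhibition above 20%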;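 as to inhibition: signal is fraction of cell area covered by stained E-selectin grains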;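 as to nuclei count: 100% = median nuclei count of all wells on the same plate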); settings: HUVEC TNFalpha-induced E-selectin immunofluorescence imaging, at 2 µM; inhibition: stronger effect = higher value; nuclei count: measured here: cell number, toxicity
[4] = biological target: Voltage-gated potassium channel subunit beta-2 (Rattus norvegicus) (UniProt P62483); assay: KvBeta enzyme negative modulators, primary screen, biochemical, NADPH fluorescence (AID 622;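 active = fluorescence slope higher than the sample average by over 3 SD, cut at about -0.22 in these data, passing the limit was not always enough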;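 also: slope of raw intensity against log time taken from 70 to 1610 s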); settings: recombinant KvBeta, 4-cyanobenzaldehyde reduction, at 10 µM, stronger effect = higher value
[5] = biological target: Voltage-gated potassium channel subunit beta-2 (Rattus norvegicus) (UniProt P62483); assay: KvBeta positive modulators, primary screen, biochemical, NADPH fluorescence (AID 623;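 active = NADPH fluorescence slope more negative than the mean of all samples by about 3 SD, 99.7% confidence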;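 also: fluorescence intensity change per second fitted from 20 to 320 s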); settings: Recombinant KvBeta, NADPH fluorescence decrease slope, 10 min; at 10 µM; stronger effect = lower value
[6] = biological target: Muscarinic acetylcholine receptor M4 (Homo sapiens) (UniProt P08173); assay: compounds altering M4/GIRK thallium flux, either direction, primary screen, M4 allosteric agonist project, cell-based, HEK293 M4/GIRK, BTC-AM (AID 625;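 active = fluorescence slope after compound addition differing from the mean of all tested samples at 99.7% confidence, mostly higher but some lower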;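 also: thallium influx through GIRK channels coupled to M4 in HEK293 cells with BTC-AM dye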); settings: at 10 µM, actives lie on both sides
Summary of the method: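 assay system = HEK293 cells with M4 receptor and GIRK channels | medium = pH 7.3 thallium assay buffer | doses = 10 µM final, single point | timing = cells overnight at 37 °C, BTC-AM loading 1 h, reads 2 min total | signal = BTC-AM fluorescence, 1 Hz kinetic reads | read-out = post-addition slope, 15–24 s, of baseline-normalized fluorescence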

[7] = inhibitors of Sendai virus-induced IRF3 signaling, primary screen, TLR/RLR signaling modifier project, cell-based, Sendai virus stimulus, luciferase, 10K MLSCN set (AID 602276); settings: HEK293 RL24 IRF3 luciferase reporter, at 10 µM, stronger effect = higher value;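 also: firefly luciferase from ISG56 promoter only with Renilla not read in this screen; 0% = Sendai virus plus DMSO and 100% = medium plus DMSO without virus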
[8] = inhibitors of poly I:C-induced TLR3 signaling, primary screen, cell-based, poly I:C stimulus, luciferase, 10K MLSCN set (AID 602277;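 active = inhibition of the reporter signal at or above 50%; inactive = inhibition below 50%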); settings: HEK293-TLR3 RL24 IRF3 luciferase reporter, at 10 µM, stronger effect = higher value

Voltage-gated potassium channel subunit beta-2 (Rattus norvegicus), sequence (P62483 whole entry, looked up): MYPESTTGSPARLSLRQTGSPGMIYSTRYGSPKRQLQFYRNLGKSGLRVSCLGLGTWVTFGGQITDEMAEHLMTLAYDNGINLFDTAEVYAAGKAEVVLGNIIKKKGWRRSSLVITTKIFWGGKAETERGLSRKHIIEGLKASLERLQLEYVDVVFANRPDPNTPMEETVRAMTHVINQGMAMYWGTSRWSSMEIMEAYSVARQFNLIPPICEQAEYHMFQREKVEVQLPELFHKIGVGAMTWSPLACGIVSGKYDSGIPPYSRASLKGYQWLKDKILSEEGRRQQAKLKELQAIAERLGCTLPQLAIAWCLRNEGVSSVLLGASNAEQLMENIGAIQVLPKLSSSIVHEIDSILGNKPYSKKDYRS
Muscarinic acetylcholine receptor M4 (Homo sapiens), sequence (P08173 whole entry, looked up): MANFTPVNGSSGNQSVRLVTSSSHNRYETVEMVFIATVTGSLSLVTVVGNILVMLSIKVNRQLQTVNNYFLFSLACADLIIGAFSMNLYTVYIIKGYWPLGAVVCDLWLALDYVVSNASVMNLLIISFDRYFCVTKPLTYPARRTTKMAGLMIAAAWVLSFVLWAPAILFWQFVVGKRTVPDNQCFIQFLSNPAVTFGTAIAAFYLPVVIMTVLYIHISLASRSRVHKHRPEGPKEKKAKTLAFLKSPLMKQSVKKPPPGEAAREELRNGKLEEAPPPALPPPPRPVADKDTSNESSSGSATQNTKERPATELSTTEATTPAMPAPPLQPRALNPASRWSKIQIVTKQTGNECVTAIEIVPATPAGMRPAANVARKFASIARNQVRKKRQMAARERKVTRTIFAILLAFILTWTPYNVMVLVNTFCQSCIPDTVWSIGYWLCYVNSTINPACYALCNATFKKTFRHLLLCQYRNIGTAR

Row | Compound | cell count [1] | inhibition [1] | inhibition of aggregation [2] | nuclei count [2] [%] | inhibition [3] | nuclei count [3] [%] | fluorescence slope [4] | NADPH fluorescence slope [5] | fluorescence slope [6] | inhibition [7] | inhibition [8]
1 | Cc1ccc(-c2nnn(CC(=O)N(CC(=O)NCC3CCCO3)c3ccccc3)n2)o1 (stereo not drawn) | 618 | -3.6% (inactive) | -12.2% (inactive) | 85.7 | -161% (inactive) | 106 | -0.584 (inactive) | -1.6e-05 (inactive) | 0.00876 (inactive) | 1.41% (inactive) | 5.51% (inactive)
2 | COc1cc(C2C3=C(CC(C)(C)CC3=O)Nc3c2c(=O)[nH]c(=O)n3Cc2ccccc2)ccc1O (stereo not drawn) | 271 | 15% (inactive) | -4.8% (inactive) | 104 | -45.4% (inactive) | 114 | -0.463 (inactive) | -8e-05 (inactive) | 0.00547 (inactive) | 9.34% (inactive) | 5.06% (inactive)
3 | COCCN1C(=O)C(=O)/C(=C(/O)c2cccc(OC)c2)C1c1ccncc1 (stereo not drawn) | 272 | 22.2% (inactive) | 17.9% (inactive) | 95.1 | 54.5% (inactive) | 92.1 | -0.578 (inactive) | -8.8e-06 (inactive) | 0.00539 (inactive) | 13.1% (inactive) | 15.1% (inactive)
4 | COc1ccc(CN(C(=O)CNC(=O)c2ccco2)C(C(=O)NC2CCCC2)c2ccco2)cc1 (stereo not drawn) | 510 | 7.2% (inactive) | 3.1% (inactive) | 105 | -62.9% (inactive) | 123 | -0.592 (inactive) | -1.6e-05 (inactive) | 0.00679 (inactive) | -14.2% (inactive) | -26.3% (inactive)
5 | C=CCc1cc(C(=O)N2CCCCC2)ccc1O | 442 | 3.4% (inactive) | 6.3% (inactive) | 99.5 | -96.3% (inactive) | 118 | -0.523 (inactive) | -0.000166 (inactive) | 0.00415 (inactive) | 5.94% (inactive) | -14% (inactive)
6 | Cc1ccc(-c2nn(C)c(=O)c3ccccc23)cc1S(=O)(=O)N1CCOCC1 | 595 | -10.5% (inactive) | -24.4% (inactive) | 101 | -64.2% (inactive) | 102 | -0.511 (inactive) | -2.7e-05 (inactive) | 0.0045 (inactive) | 8.97% (inactive) | 30.3% (inactive)
7 | COc1ccc2c(c1)C(=NO)c1cc(OC)ccc1-2 | 667 | -26.7% (inactive) | 15.4% (inactive) | 101 | -48.8% (inactive) | 116 | -0.373 (inactive) | -8e-05 (inactive) | 0.00525 (inactive) | -23.1% (inactive) | -28.9% (inactive)
8 | CCCCOC(=O)Nc1nc2ccc(OC)cc2s1 | 743 | -10.1% (inactive) | 7.1% (inactive) | 100 | -29.1% (inactive) | 108 | -0.324 (inactive) | -5.1e-05 (inactive) | 0.00658 (inactive) | -0.307% (inactive) | -118% (inactive)
9 | Cn1c(=O)cc(OCC(=O)N2CCN(c3cccc(C(F)(F)F)c3)CC2)c2ccccc21 | 377 | -8.3% (inactive) | -13.4% (inactive) | 118 | -12.8% (inactive) | 113 | -0.426 (inactive) | 6.8e-05 (inactive) | 0.00701 (inactive) | 13.7% (inactive) | 15.2% (inactive)
10 | Cc1csc(SCC(=O)NC(=O)NCc2ccccc2)n1 | 624 | -17.1% (inactive) | -16.6% (inactive) | 114 | -30.3% (inactive) | 123 | -0.407 (inactive) | 9.9e-05 (inactive) | 0.0067 (inactive) | 15.1% (inactive) | 20% (inactive)
11 | CCOc1ccc(N(C)S(=O)(=O)c2ccc3[nH]cc(C(=O)NCC4CCCO4)c(=O)c3c2)cc1 (stereo not drawn) | 313 | 3.3% (inactive) | -9.8% (inactive) | 67.5 | 4% (inactive) | 96.5 | -0.567 (inactive) | -4.5e-05 (inactive) | 0.00944 (inactive) | 1.36% (inactive) | 23% (inactive)
12 | CCOC(=O)C1CCCN(C(=O)CNS(=O)(=O)c2ccc(Br)s2)C1 (stereo not drawn) | 232 | 3.3% (inactive) | -8.6% (inactive) | 108 | -33.6% (inactive) | 113 | -0.437 (inactive) | -5.6e-05 (inactive) | 0.00599 (inactive) | 11.6% (inactive) | 8.54% (inactive)
13 | CCn1c(CSc2ncccn2)nnc1SCC(=O)N1c2ccccc2CC1C (stereo not drawn) | 644 | 27.9% (active) | -1.3% (inactive) | 103 | -3.3% (inactive) | 95.8 | -0.446 (inactive) | -7.9e-06 (inactive) | 0.00475 (inactive) | 12.2% (inactive) | 0.579% (inactive)
14 | Cc1occc1C(=O)Nc1cccnc1 | 537 | -21.3% (inactive) | -33.6% (inactive) | 108 | -9.9% (inactive) | 84.1 | -0.538 (inactive) | -4.1e-05 (inactive) | 0.00413 (inactive) | 18.2% (inactive) | 7.63% (inactive)
15 | O=C(Cn1nc(C(F)(F)F)c2c1CCCC2)NCCN1CCOCC1 | 584 | -6.8% (inactive) | -26.7% (inactive) | 103 | -8.6% (inactive) | 93.4 | -0.516 (inactive) | -0.00011 (inactive) | 0.00274 (inactive) | 17.5% (inactive) | 25.2% (inactive)
16 | O=C(CN1CCC(n2nnc3cc(F)ccc32)CC1)Nc1ccc2c(c1)CCC2 | 590 | -57.1% (inactive) | -14.1% (inactive) | 112 | -84.4% (inactive) | 108 | -0.364 (inactive) | -1.5e-05 (inactive) | 0.00687 (inactive) | 14.8% (inactive) | 1.94% (inactive)
17 | CCN1CCN(Cc2ccc(NC(=O)Nc3ccc(SC)cc3)cc2)CC1 | 268 | -1.7% (inactive) | 16.3% (inactive) | 97.3 | -52.1% (inactive) | 93.5 | -0.54 (inactive) | -3.4e-05 (inactive) | 0.00398 (inactive) | -29.9% (inactive) | -81.3% (inactive)
18 | CCn1nnnc1NCc1cccn1C | 401 | 11% (inactive) | -12% (inactive) | 110 | -41.2% (inactive) | 100 | -0.414 (inactive) | 0.000106 (inactive) | 0.00612 (inactive) | 16.1% (inactive) | 22% (inactive)
19 | Cc1ccc(S(=O)(=O)NCCc2ccncc2)cc1 | 560 | -1.9% (inactive) | 6.8% (inactive) | 92.8 | -47.2% (inactive) | 106 | -0.578 (inactive) | -5.6e-05 (inactive) | 0.00601 (inactive) | 7.81% (inactive) | 17.1% (inactive)
20 | CCn1cc(C(=O)NCCN(C)CCc2ccccc2)c(=O)c2cc(S(=O)(=O)N(C)C)ccc21 | 543 | -20.4% (inactive) | -8.6% (inactive) | 118 | -10.5% (inactive) | 110 | -0.494 (inactive) | 0.0002 (inactive) | 0.00668 (inactive) | 14% (inactive) | 18.4% (inactive)
21 | N/C(Cn1nnc(-c2ccccc2)n1)=N\O | 707 | 5.4% (inactive) | -14.8% (inactive) | 108 | 12.5% (inactive) | 114 | -0.463 (inactive) | 2.3e-05 (inactive) | 0.00645 (inactive) | -16.8% (inactive) | 89.1% (active)
22 | O=C(C1CC1)N(Cc1ccco1)c1nc(-c2ccccc2)cs1 | 336 | 6.6% (inactive) | 3.5% (inactive) | 104 | -72.7% (inactive) | 109 | -0.445 (inactive) | -8.7e-05 (inactive) | 0.00828 (inactive) | -13.9% (inactive) | -15.4% (inactive)
23 | CC(C)(C)SCCNC(=O)COc1ccccc1 | 368 | -2.3% (inactive) | 16.8% (inactive) | 91.5 | -16.9% (inactive) | 110 | -0.32 (inactive) | -4.6e-05 (inactive) | 0.00624 (inactive) | 1.01% (inactive) | -18% (inactive)
24 | CCCc1nc2ccccc2c2nc(N)nn12 | 435 | 7.7% (inactive) | 13.1% (inactive) | 82.1 | 21.4% (inactive) | 101 | -0.458 (inactive) | 3.4e-05 (inactive) | 0.00513 (inactive) | 13.7% (inactive) | 12.1% (inactive)
25 | Nc1nc(SCCOc2ccccc2)n[nH]1 | 256 | -3% (inactive) | 18.6% (inactive) | 76.7 | -41.8% (inactive) | 105 | -0.571 (inactive) | -1.8e-05 (inactive) | 0.00618 (inactive) | 4.33% (inactive) | 3.33% (inactive)
26 | O=C(NC1CCCC1)c1cc(-c2cccs2)on1 | 443 | -5.1% (inactive) | -2.2% (inactive) | 99.3 | 16.1% (inactive) | 105 | -0.441 (inactive) | -2.8e-06 (inactive) | 0.00483 (inactive) | -40.4% (inactive) | -146% (inactive)
27 | CCCCc1cc(=O)oc2cc(C)cc(OC(C)C(=O)O)c12 (stereo not drawn) | 452 | -2.1% (inactive) | -5.4% (inactive) | 110 | -39.6% (inactive) | 134 | -0.0718 (inactive) | -1e-05 (inactive) | 0.00603 (inactive) | 5.95% (inactive) | 21.5% (inactive)
28 | Cc1nn(-c2ccc(F)cc2)c2nc(N)c(C#N)c(-c3cccs3)c12 | 483 | 5.7% (inactive) | 3% (inactive) | 81.1 | -126% (inactive) | 160 | -0.437 (inactive) | -1.4e-05 (inactive) | 0.00193 (inactive) | 12.4% (inactive) | 20.7% (inactive)
